Bioassay records: PubChem, several laboratories
Compounds with a hit are over-represented: about 3.6% of the library has one in this group of screens.
PolyA inhibitor: inhibitors of polyadenylation in S. cerevisiae | S. cerevisiae SKY197-pL101 polyadenylation reporter, beta-gal luminescence; efflux-impaired pdr1/pdr3 knockout yeast; score 100 = 6 SD above DMSO | activity score, % at 12 µM | hit rate 0.02% among 300,000;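 active = lowest replicate activity score at least 50, where 100 means six control SD above control mean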;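 note: yeast exposed to compound for 9 h at 30 °C; higher score means more reporter readthrough which indicates perturbed polyadenylation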
PERK inhibitor: inhibitors of human PERK kinase | CHO PERK-DD fusion, SEAP luminescence translation reporter | inhibition, % at 5.6 µM | hit rate 0.17% among 220,000;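 active = inhibition above the mean inhibition of all tested compounds plus 3 SD, set separately per screening campaign, cut at about 2.9% in these data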;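 note: PERK kinase domain activated by AP20187 dimerizer at 100 nM; 0% = DMSO with dimerizer and 100% = rapamycin at 8.4 µM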
AHR act: activators of human aryl hydrocarbon receptor | activation, % at 5 µM | AHR-responsive luciferase reporter cells, luminescence | P35869 | hit rate 2.5% among 320,000; in the data active = activation above about 47%;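 note: 0% = vehicle wells and 100% = reference agonist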
Target sequence (P35869 whole entry, looked up): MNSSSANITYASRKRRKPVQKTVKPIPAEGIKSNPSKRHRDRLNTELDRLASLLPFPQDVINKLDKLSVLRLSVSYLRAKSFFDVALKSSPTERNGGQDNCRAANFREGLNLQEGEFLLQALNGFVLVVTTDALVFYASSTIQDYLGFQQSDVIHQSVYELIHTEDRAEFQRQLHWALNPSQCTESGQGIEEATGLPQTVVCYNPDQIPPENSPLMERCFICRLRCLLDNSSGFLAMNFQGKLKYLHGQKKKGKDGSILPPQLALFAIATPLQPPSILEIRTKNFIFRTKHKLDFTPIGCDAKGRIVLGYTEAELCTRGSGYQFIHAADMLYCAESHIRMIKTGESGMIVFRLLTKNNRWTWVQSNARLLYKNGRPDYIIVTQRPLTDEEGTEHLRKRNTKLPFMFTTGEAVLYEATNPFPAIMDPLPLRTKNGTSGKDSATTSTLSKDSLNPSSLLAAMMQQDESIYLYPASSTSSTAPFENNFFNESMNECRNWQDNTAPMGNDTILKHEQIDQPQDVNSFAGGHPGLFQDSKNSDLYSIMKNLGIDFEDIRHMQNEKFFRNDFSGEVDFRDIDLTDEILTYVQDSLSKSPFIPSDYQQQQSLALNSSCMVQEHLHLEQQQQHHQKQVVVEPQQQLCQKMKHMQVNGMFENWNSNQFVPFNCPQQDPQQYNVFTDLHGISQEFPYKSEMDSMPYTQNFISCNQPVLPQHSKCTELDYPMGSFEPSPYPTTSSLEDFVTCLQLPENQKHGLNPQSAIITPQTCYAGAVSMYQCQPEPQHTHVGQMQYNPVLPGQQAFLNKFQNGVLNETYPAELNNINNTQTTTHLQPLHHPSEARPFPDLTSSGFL
Hsp70 activator: switches on Hsp70 transcription. activation, % at 10 µM. AID 1203. hit rate 0.04% among 200,000. HeLa Hsp70 promoter luciferase reporter, luminescence; scaled: vehicle 0, proteasome-inhibitor control 100%;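 active = activation above the mean across all tested compounds plus 3 SD, cutoff set per campaign, cut at about 5.5% in these data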;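 note: 100% = MG132 at 30 µM as the positive control and 0% = DMSO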
HSF1 inhib: HSF1 inhibition | hit rate 0.77% among 300,000 | activity change, negative = inhibition, % at 7.5 µM (by protocol) | NIH3T3-HGL HSE-luciferase, MG132-induced, luminescence 8 h; active compounds read low;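 active = more than half of replicate wells show activity change below -50%, luminescence cut by over half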;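 note: luciferase reports HSF-1 transcriptional activity via heat shock element; 0% = median of DMSO wells and -100% = zero luminescence signal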
STAT3 act: activators of IL-6 induced STAT3 signaling | U3A cells, IL-6 STAT3-luciferase reporter, luminescence; 100% = signal with IL-6 EC80 alone | activation (% of control), % at 5.6 µM | hit rate 0.91% among 190,000;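 active = activation above the screen-wide mean of compound activation plus 3 SD, cut at about 130% in these data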;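 note: 0% = background luminescence of wells with medium and substrate only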
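System – human U3A cells carrying STAT3-luciferase construct · Probe or stimulus – Interleukin-6, 33 ng/mL · Schedule – compound 1 h, then IL-6 6 h at 37 °C · Signal – luminescence from STAT3-driven luciferase reporter · Evaluation – percent of IL-6-only median luminescence · Benchmarks – IL-6-only high control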
* = called active by the depositor; . = no result shown.

SMILES	PolyA inhibitor	PERK inhibitor	AHR act	Hsp70 activator	HSF1 inhib	STAT3 act
O=C(O)Cc1sc(N/N=C\c2ccccc2)nc1-c1ccccc1	-3	0	75*	0	43	97
CS(=O)(=O)c1ccccc1-c1nc(-c2ccc(C(F)(F)F)cc2)no1	7	0	-7	0	0	82
CC(O)(C#CCN1CCCCCC1)c1ccccc1 (stereo unspecified)	2	-1	66*	0	3	102
CC(CCN1CCN(CCO)CC1)c1ccccc1 (stereo unspecified)	-15	.	-1	.	-4	.
Cc1c(C(=O)Nc2nc3ccccc3[nH]2)cccc1[N+](=O)[O-]	13	0	60*	0	10	108
COc1ccccc1N1CCN(CC(=O)Nc2ccccc2C(=O)NCCc2ccccc2)CC1	.	.	63*	.	.	.
Cn1cc(S(=O)(=O)N2CCOCC2)cc1C(=O)O	.	.	0	.	.	.
O=C1C(c2c(O)[nH]c3ccccc23)=Nc2ccccc21	-14	1	60*	0	9	.
CCCn1ncc2c(Nc3ccc(C)c(C)c3)ncnc21	-9	.	5	.	17	.
CCN1C(=O)[C@H]2[C@@H](c3ccc(-c4ccccc4)cc3)N3CCCC[C@@]3(C(=O)OC)[C@H]2C1=O	-14	.	-2	.	-1	.
COc1ccc(-n2nnnc2SCC(=O)c2ccc3c(c2)OCCO3)c(OC)c1	-9	4.0*	2	0	11	100
CCOC(=O)c1sc(NC(=O)C2CC2)nc1C	-7	1	6	0	1	100
CSc1cccc(NC(=O)CC(C)n2ccnc2)c1 (stereo unspecified)	-19	.	58*	.	-8	.
Cc1cc(OCC(=O)Nc2sc3c(c2C#N)CC(C)(C)NC3(C)C)c(C(C)C)cc1Cl	11	.	0	.	-55*	.
COc1ccc(C(C(=O)NC2CCCC2)N(C(=O)c2ccoc2C)c2ccc(C)c(C)c2)cc1 (stereo unspecified)	-5	0	18	0	-10	108
CCOC(=O)N1CCN(CCC(=O)Nc2cccc(Cl)c2C)CC1	-17	.	11	.	-1	.
NC(=O)COC(=O)c1ccccc1SCC(=O)NC1CCCCCC1	-8	1	2	0	1	98
CN(C)c1ccc(/C=N/NC(=O)c2ccn(C)n2)cc1	16	3.0*	29	.	3	.
O=C(CSc1nccn1-c1ncc(C(F)(F)F)cc1Cl)c1ccc(Br)cc1	-16	1	36	0	-10	162*
CN=c1scc(-c2ccccc2F)n1/N=C/c1ccc(O)c(O)c1O	8	0	.	0	-65*	62
COc1ccc(-c2csc(NC(=O)CSc3n[nH]c(C)n3)n2)cc1	6	.	12	.	9	.
Cc1ccc(S(=O)(=O)NCC(=O)OCC(=O)N(C)C2CCCCC2)cc1	.	.	-1	.	.	.
CCOC(=O)c1sc(Nc2ccccc2)nc1C	-15	-1	21	0	20	110
Cc1cc(Nc2cccc(Cl)c2)nc(N2CCOCC2)n1	6	-1	52*	0	4	100
Cc1cc(NCCN2CCOCC2)n2c(nc3ccccc32)c1C#N	15	0	24	0	-5	92
SMILES	PolyA inhibitor	PERK inhibitor	AHR act	Hsp70 activator	HSF1 inhib	STAT3 act
O=C(Nc1ccc(Cl)cc1)c1ccc2c(c1)OCO2	5	1	-3	0	33	77
CC(C)c1ccc(NC(=O)Nc2cc3sccc3n2C)cc1	-7	1	48*	0	-77*	119
COc1cccc(CN2CCNC(=O)C2CC(=O)NCCc2nc(C)c(C)s2)c1OC (stereo unspecified)	-1	0	-2	0	-3	97
CCn1nnnc1NCc1c(OC)ccc2ccccc12	18	1	6	0	-2	100
COc1ccc(NC(=O)Nc2cccc3c2O[C@H](CN(C)C(=O)Nc2ccc(OC)cc2)[C@@H](C)CN([C@H](C)CO)C3=O)cc1	.	.	1	.	.	.
Cc1ccc(-c2nc(N3CCN(C)CC3)c3ccccc3n2)cc1	-4	.	19	.	-5	.
Fc1ccc(C2=CC(c3cccs3)n3nnnc3N2)cc1 (stereo unspecified)	8	1	35	.	1	.
COc1cc(SC)ccc1C(=O)Nc1ccccc1C#N	-12	0	40	0	10	133*
CN(Cc1ccccc1)S(=O)(=O)c1ccc2[nH]c(=O)ccc2c1	-11	.	-2	.	5	.
COc1ccc(-c2cn(-c3ccccc3)c(=S)[nH]2)cc1OC	-10	.	43	.	24	.
CC(=O)Nc1cccc(NC(=O)c2cc3ccccc3o2)c1	13	-1	8	0	28	93
CS(=O)(=O)N(CC(=O)NCc1ccccc1)C1CCCCC1	-7	1	-1	0	-77*	99
CS(=O)(=O)N1N=C(c2ccccc2)CC1c1cccs1 (stereo unspecified)	-16	1	2	0	4	104
Cc1ccccc1CNC(=O)c1ccccc1C	-16	-1	3	-1	-2	101
O=C(NCc1ccccc1)Nc1cc(Cl)ccc1Cl	-21	0	-1	.	-2	.
O=[N+]([O-])c1ccc(-c2cn(-c3ccccc3)c(=S)[nH]2)cc1	-8	-1	47*	3	17	106
CCNc1nc(Cl)nc(-c2cn(-c3ccccc3)c3ccccc23)n1	7	-2	62*	.	2	.
Cc1ccc(N=Nc2[nH]c3ccccc3c2O)cc1	19	1	77*	1	.	171*
Brc1ccc(Nc2nc(-c3cccnc3)cs2)cc1	-16	0	41	0	-3	165*
Cc1cc(C(C)(C)C)oc1C(=O)N(CC(=O)NC1CCCC1)c1c(C)cccc1C	-1	1	1	0	-53*	105
Cc1[nH]c2ccccc2c1N=Nc1cc(C(=O)O)cc(C(=O)O)c1	-8	2	8	0	-2	117
COc1cc2c(cc1OC)CN(c1ccc([N+](=O)[O-])cc1Cl)CC2	-29	-1	0	0	18	107
Cc1c(C(=O)Nc2ccc(Cl)cc2)c2ccccn2c1CCc1ccncc1	1	1	87*	0	37	110
NCC(c1ccc(Cl)cc1Cl)c1c[nH]c2ccccc12 (stereo unspecified)	-16	.	65*	.	9	.
COc1ccc(-n2ncc3c2CC(C)(C)CC3NC(=O)C2=CC(=O)CC(C)(C)O2)cc1 (stereo unspecified)	3	.	-1	.	4	.
CCN(CC)S(=O)(=O)c1cccc(-c2nc3n(n2)Cc2ccccc2-3)c1	-16	-1	19	0	13	89
